Measurements taken from ChEMBL document CHEMBL1153450, “Ligustrazine derivatives. Part 3: Design, synthesis and evaluation of novel acylpiperazinyl derivatives as potential cerebrocardiac vascular agents” (Bioorg Med Chem, 2009).

What was measured:
[1] = Antiplatelet activity in rabbit platelets assessed as inhibition of ADP-induced platelet aggregation at 200 uM by aggregometer; assay type: functional, Oryctolagus cuniculus; parameters: scale not given: the % may be the effect or the level left
How it was run: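 Rabbit blood anticoagulated with 3.8% trisodium citrate (0.3 ml per 2.7 ml blood). ADP and compound (200 µM) added in sequence, with blank and ADP-control cuvettes. Platelet-rich plasma from 270 g/5 min spin, platelet-poor plasma from 1000 g/10 min spin. Aggregation read on aggregometer and reported as mean aggregation rate A% (n = 6).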

[2] = test system: ECV-304; experiment: Protection against hydrogen peroxide-induced cell damage in human ECV304 cells treated 30 mins before hydrogen peroxide challenge measured after 6 hrs; assay type: functional, cell-based
How it was run: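 ECV-304 cells grown 24 h, then given fresh medium with compound at 12.5, 25, 50, 100 or 200 µM. After 0.5 h, 150 µM H2O2 added, then 6 h further incubation. Read-out is absorbance at 570 nm, mean ± SEM, n = 6. Proliferation rate = (OD compd − OD H2O2)/(OD control − OD H2O2) × 100%. EC50 derived by a pEC50 summation formula over proliferation rates.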

[3] = Half life in human; assay type: ADME, organism-based; settings: in vivo

**Q.** With `Cc1nc(C)c(CN2CCN(C(=O)c3ccc(I)cc3)CC2)nc1C` as the compound, how does the Activity [1] read?
**A.** Its Activity is 25.17%.

**Q.** What about the EC50 [2] of the same compound?
**A.** The EC50 was 125 µM.

**Q.** Which Activity [1] does the source give for `Cc1nc(C)c(CN2CCN(C(=O)C(=O)c3ccccc3)CC2)nc1C` here?
**A.** The Activity was 26.11%.

**Q.** And the EC50 [2]?
**A.** Its EC50 is 304 µM.

**Q.** What does the source list for `Cc1nc(C)c(CN2CCN(C(=O)c3ccccc3O)CC2)nc1C`?
**A.** Activity [1]: 16.71%; EC50 [2]: 6.13 µM

**Q.** Which Activity [1] does the source give for `Cc1nc(C)c(CN2CCN(S(=O)(=O)c3ccccc3)CC2)nc1C` here?
**A.** The Activity was 24.49%.

**Q.** What about the EC50 [2] of the same compound?
**A.** Its EC50 is 480 µM.

**Q.** With `Cc1ccc(S(=O)(=O)N2CCN(Cc3nc(C)c(C)nc3C)CC2)cc1` as the compound, how does the Activity [1] read?
**A.** Its Activity is 25.13%.

**Q.** For `CCOC(=O)N1CCN(Cc2nc(C)c(C)nc2C)CC1`, which Activity [1] is on record?
**A.** Its Activity is 15.25%.

**Q.** And the EC50 [2]?
**A.** The EC50 was 76.6 µM.

**Q.** Which results are given for `COc1cc(C(=O)N2CCN(Cc3nc(C)c(C)nc3C)CC2)cc(OC)c1OC`?
**A.** Activity [1]: 14.26%; EC50 [2]: 88.7 µM

**Q.** Which results are given for `COc1ccc(C(=O)N2CCN(Cc3nc(C)c(C)nc3C)CC2)cc1OC`?
**A.** Activity [1]: 29.06%; EC50 [2]: 170 µM

**Q.** What does the source list for `Cc1nc(C)c(CN2CCN(C(=O)c3cc([N+](=O)[O-])cc([N+](=O)[O-])c3)CC2)nc1C`?
**A.** Activity [1]: 15.67%; EC50 [2]: 179 µM

**Q.** With `Cc1nc(C)c(CN2CCN(C(=O)CCc3ccccc3)CC2)nc1C` as the compound, how does the Activity [1] read?
**A.** The Activity was 13.29%.

**Q.** And the EC50 [2]?
**A.** Its EC50 is 150 µM.

**Q.** For `Cc1nc(C)c(CN2CCN(C(=O)Cc3ccccc3)CC2)nc1C`, which Activity [1] is on record?
**A.** The Activity was 25.59%.

**Q.** What about the EC50 [2] of the same compound?
**A.** The EC50 was 189 µM.

**Q.** Which results are given for `COc1cccc(/C=C/C(=O)N2CCN(Cc3nc(C)c(C)nc3C)CC2)c1OC`?
**A.** Activity [1]: 8.78%; EC50 [2]: 340 µM

**Q.** For `COc1cc(/C=C/C(=O)N2CCN(Cc3nc(C)c(C)nc3C)CC2)ccc1OC(C)=O`, which Activity [1] is on record?
**A.** The Activity was 5.84%.

**Q.** Which results are given for `Cc1nc(C)c(CN2CCN(C(=O)c3ccccc3)CC2)nc1C`?
**A.** Activity [1]: 28.46%; EC50 [2]: 241 µM

**Q.** What does the source list for `Cc1nc(C)c(CN2CCN(C(=O)c3ccccc3Cl)CC2)nc1C`?
**A.** Activity [1]: 27.24%; EC50 [2]: 161 µM

**Q.** Which Activity [1] does the source give for `Cc1nc(C)c(CN2CCN(C(=O)c3cccc(Cl)c3)CC2)nc1C` here?
**A.** The Activity was 24.74%.

**Q.** And the EC50 [2]?
**A.** The EC50 was 121 µM.

**Q.** With `Cc1nc(C)c(CN2CCN(C(=O)c3ccc(Cl)cc3)CC2)nc1C` as the compound, how does the Activity [1] read?
**A.** Its Activity is 25.62%.

**Q.** And the EC50 [2]?
**A.** The EC50 was 208 µM.

**Q.** Which Activity [1] does the source give for `Cc1nc(C)c(CN2CCN(C(=O)c3ccc(Cl)cc3Cl)CC2)nc1C` here?
**A.** Its Activity is 16.08%.

**Q.** And the EC50 [2]?
**A.** The EC50 was 249 µM.

**Q.** Which Activity [1] does the source give for `COc1ccc(OC)c(/C=C/C(=O)N2CCN(Cc3nc(C)c(C)nc3C)CC2)c1` here?
**A.** The Activity was 9.78%.

**Q.** And the EC50 [2]?
**A.** The EC50 was 376 µM.

**Q.** Which results are given for `CC(=O)Oc1ccccc1C(=O)N1CCN(Cc2nc(C)c(C)nc2C)CC1`?
**A.** Activity [1]: 3.02%; EC50 [2]: 159 µM

**Q.** With `Cc1nc(C)c(CN2CCN(C(=O)c3cccnc3)CC2)nc1C` as the compound, how does the Activity [1] read?
**A.** Its Activity is 5.08%.

**Q.** And the EC50 [2]?
**A.** Its EC50 is 220 µM.

**Q.** With `Cc1nc(C)c(CN2CCN(C(=O)c3ccncc3)CC2)nc1C` as the compound, how does the Activity [1] read?
**A.** The Activity was 6.07%.

**Q.** And the EC50 [2]?
**A.** The EC50 was 29.7 µM.

**Q.** Which Activity [1] does the source give for `Cc1nc(C)c(CN2CCN(C(=O)C(C)(C)Oc3ccc(Cl)cc3)CC2)nc1C` here?
**A.** Its Activity is 13.68%.

**Q.** With `Cc1nc(C)c(CN2CCN(S(C)(=O)=O)CC2)nc1C` as the compound, how does the Activity [1] read?
**A.** The Activity was 33.51%.

**Q.** And the EC50 [2]?
**A.** Its EC50 is 162 µM.

**Q.** Which results are given for `Cc1nc(C)c(CN2CCN(C(=O)CCl)CC2)nc1C`?
**A.** Activity [1]: 24.89%; EC50 [2]: 148 µM

**Q.** With `Cc1nc(C)c(CN2CCN(C(=O)c3ccco3)CC2)nc1C` as the compound, how does the Activity [1] read?
**A.** Its Activity is 21.76%.

**Q.** And the EC50 [2]?
**A.** The EC50 was 37.6 µM.

**Q.** Which Activity [1] does the source give for `COc1ccc(C(=O)N2CCN(Cc3nc(C)c(C)nc3C)CC2)cc1` here?
**A.** Its Activity is 26.06%.

**Q.** And the EC50 [2]?
**A.** The EC50 was 210 µM.

**Q.** For `Cc1nc(C)c(CN2CCN(C(=O)c3ccc([N+](=O)[O-])cc3)CC2)nc1C`, which Activity [1] is on record?
**A.** The Activity was 28.64%.

**Q.** What about the EC50 [2] of the same compound?
**A.** The EC50 was 462 µM.

**Q.** For `COc1ccc(/C=C/C(=O)N2CCN(Cc3nc(C)c(C)nc3C)CC2)cc1OC`, which Activity [1] is on record?
**A.** Its Activity is 6.13%.

**Q.** What about the EC50 [2] of the same compound?
**A.** Its EC50 is 282 µM.

**Q.** With `COc1ccccc1C(=O)N1CCN(Cc2nc(C)c(C)nc2C)CC1` as the compound, how does the Activity [1] read?
**A.** The Activity was 24.27%.

**Q.** What about the EC50 [2] of the same compound?
**A.** Its EC50 is 249 µM.

**Q.** Which results are given for `Cc1nc(C)c(CN2CCN(C(=O)/C=C/c3cccc([N+](=O)[O-])c3)CC2)nc1C`?
**A.** Activity [1]: 13.07%; EC50 [2]: 422 µM

**Q.** Which Activity [1] does the source give for `Cc1nc(C)c(CN2CCN(C(=O)c3ccccc3I)CC2)nc1C` here?
**A.** The Activity was 25.45%.

**Q.** And the EC50 [2]?
**A.** Its EC50 is 67.8 µM.

**Q.** Which Activity [1] does the source give for `Cc1nc(C)c(CN2CCN(C(=O)Cc3ccc([N+](=O)[O-])cc3)CC2)nc1C` here?
**A.** The Activity was 18.24%.

**Q.** What about the EC50 [2] of the same compound?
**A.** Its EC50 is 377 µM.

**Q.** Which results are given for `Cc1nc(C)c(C)nc1C` [LIGUSTRAZINE]?
**A.** Activity [1]: 7.86%; EC50 [2]: 154 µM; half-life [3]: 2.89 h
